≈ marks a conversion by molar mass, not a printed value.
Assays:
Assay type in all cases: functional
[1] = test system: Klebsiella pneumoniae; experiment: Minimum inhibitory concentration against Klebsiella pneumoniae MGH-2
Summary of the method: (§1)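 Standard microdilution method against a panel of five Gram-negative and five Gram-positive bacterial strains. The MIC (µg/mL) was recorded for each strain.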

[2] = test system: Mus musculus; experiment: Median protective dose determined in acute lethal system infection caused by Escherichia coli vogel in CD-1 mice (single dose sc); settings: read-out: PD50
Summary of the method: (§2)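 Acute lethal systemic infection in female Charles River CD-1 mice; compound given once, orally (po) or subcutaneously (sc), at the time of challenge. Median protective dose (PD50, mg/kg) derived from survival.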

[3] = test system: Pseudomonas aeruginosa; experiment: Minimum inhibitory concentration against Pseudomonas aeruginosa UI-18; summary of the method: as §1
[4] = test system: Staphylococcus aureus; experiment: Minimum inhibitory concentration against Staphylococcus aureus H-228; summary of the method: as §1
[5] = test system: Streptococcus pneumoniae; experiment: Minimum inhibitory concentration against Streptococcus pneumoniae SV-1; summary of the method: as §1
[6] = organism: Mus musculus; experiment: Median protective dose determined in acute lethal system infection caused by Streptococcus pyogenes C-203 in CD-1 mice (single dose perorally); settings: po, read-out: PD50; summary of the method: as §2
[7] = test system: Enterococcus faecalis; experiment: Minimum inhibitory concentration against […] MGH-2; summary of the method: as §1
[8] = test system: Providencia rettgeri; experiment: Minimum inhibitory concentration against Providencia rettgeri M-1771; summary of the method: as §1
[9] = test system: Escherichia coli; experiment: Minimum inhibitory concentration against Escherichia coli Vogel; summary of the method: as §1
[10] = test system: Streptococcus pyogenes; experiment: Minimum inhibitory concentration against Streptococcus pyogenes C-203; summary of the method: as §1
[11] = organism: Mus musculus; experiment: Median protective dose determined in acute lethal system infection caused by Escherichia coli vogel in CD-1 mice (single dose perorally); settings: po, read-out: PD50; summary of the method: as §2
[12] = test system: Enterobacter cloacae; experiment: Minimum inhibitory concentration against […] MA-2646; summary of the method: as §1
[13] = test system: Staphylococcus aureus; experiment: Minimum inhibitory concentration against Staphylococcus aureus UC-76; summary of the method: as §1
[14] = test system: Mus musculus; experiment: Median protective dose determined in acute lethal system infection caused by Streptococcus pyogenes C-203 in CD-1 mice (single dose sc); settings: read-out: PD50; summary of the method: as §2
[15] = Klebsiella pneumoniae, read-out: MIC
[16] = Pseudomonas aeruginosa, read-out: MIC
[17] = Staphylococcus aureus, read-out: MIC
[18] = Streptococcus pneumoniae, read-out: MIC
[19] = Enterococcus faecalis, read-out: MIC
[20] = Providencia rettgeri, read-out: MIC
[21] = Escherichia coli, read-out: MIC
[22] = Streptococcus pyogenes, read-out: MIC
[23] = Enterobacter cloacae, read-out: MIC

NC1CN(c2c(F)cc3c(=O)c(C(=O)O)cn(C4CC4)c3c2F)CC1c1ccccc1 (trans isomer)
MIC [1, 15]: 0.05 µg/mL (≈ 0.118 µM)
ED50 [2]: 7 mg/kg
MIC [3, 16]: 0.8 µg/mL (≈ 1.88 µM)
MIC [4, 17]: 0.025 µg/mL (≈ 0.0588 µM)
MIC [5, 18]: 0.1 µg/mL (≈ 0.235 µM)
ED50 [6]: 10 mg/kg
MIC [7, 19]: 0.1 µg/mL (≈ 0.235 µM)
MIC [8, 20]: 0.1 µg/mL (≈ 0.235 µM)
MIC [9, 21]: 0.025 µg/mL (≈ 0.0588 µM)
MIC [10, 22]: 0.1 µg/mL (≈ 0.235 µM)
ED50 [11]: 15.5 mg/kg
MIC [12, 23]: 0.025 µg/mL (≈ 0.0588 µM)
MIC [13, 17]: 0.013 µg/mL (≈ 0.0306 µM)
ED50 [14]: 1.6 mg/kg

Nc1ccc(C2CN(c3nc4c(cc3F)c(=O)c(C(=O)O)cn4C3CC3)CC2N)cc1 (trans isomer)
MIC [1, 15]: 0.2 µg/mL (≈ 0.472 µM)
ED50 [2]: 3.1 mg/kg
MIC [3, 16]: 1.6 µg/mL (≈ 3.78 µM)
MIC [4, 17]: 0.2 µg/mL (≈ 0.472 µM)
MIC [5, 18]: 0.2 µg/mL (≈ 0.472 µM)
MIC [7, 19]: 0.2 µg/mL (≈ 0.472 µM)
MIC [8, 20]: 0.4 µg/mL (≈ 0.945 µM)
MIC [9, 21]: 0.1 µg/mL (≈ 0.236 µM)
MIC [10, 22]: 0.2 µg/mL (≈ 0.472 µM)
ED50 [11]: 24 mg/kg
MIC [12, 23]: 0.1 µg/mL (≈ 0.236 µM)
MIC [13, 17]: 0.05 µg/mL (≈ 0.118 µM)

NC1CN(c2nc3c(cc2F)c(=O)c(C(=O)O)cn3C2CC2)CC1c1ccc(F)cc1 (trans isomer)
MIC [1, 15]: 0.2 µg/mL (≈ 0.469 µM)
ED50 [2]: 9 mg/kg
MIC [3, 16]: 1.6 µg/mL (≈ 3.75 µM)
MIC [4, 17]: 0.1 µg/mL (≈ 0.235 µM)
MIC [5, 18]: 0.2 µg/mL (≈ 0.469 µM)
MIC [7, 19]: 0.1 µg/mL (≈ 0.235 µM)
MIC [8, 20]: 0.4 µg/mL (≈ 0.938 µM)
MIC [9, 21]: 0.1 µg/mL (≈ 0.235 µM)
MIC [10, 22]: 0.2 µg/mL (≈ 0.469 µM)
ED50 [11]: 18 mg/kg
MIC [12, 23]: 0.1 µg/mL (≈ 0.235 µM)
MIC [13, 17]: 0.025 µg/mL (≈ 0.0586 µM)

NCC1CN(c2c(F)cc3c(=O)c(C(=O)O)cn(C4CC4)c3c2F)CC1c1ccccc1 (trans isomer)
MIC [1, 15]: 0.05 µg/mL (≈ 0.114 µM)
MIC [3, 16]: 0.8 µg/mL (≈ 1.82 µM)
MIC [4, 17]: 0.013 µg/mL (≈ 0.0296 µM)
MIC [5, 18]: 0.013 µg/mL (≈ 0.0296 µM)
ED50 [6]: 10 mg/kg
MIC [7, 19]: 0.013 µg/mL (≈ 0.0296 µM)
MIC [8, 20]: 0.1 µg/mL (≈ 0.228 µM)
MIC [9, 21]: 0.05 µg/mL (≈ 0.114 µM)
MIC [10, 22]: 0.013 µg/mL (≈ 0.0296 µM)
MIC [12, 23]: 0.05 µg/mL (≈ 0.114 µM)
MIC [13, 17]: 0.003 µg/mL (≈ 0.00683 µM)
ED50 [14]: 1.6 mg/kg

CC(C)c1ccc(C2CN(c3c(F)cc4c(=O)c(C(=O)O)cn(C5CC5)c4c3F)CC2N)cc1 (trans isomer)
MIC [1, 15]: 0.4 µg/mL (≈ 0.856 µM)
MIC [3, 16]: 3.1 µg/mL (≈ 6.63 µM)
MIC [4, 17]: 0.05 µg/mL (≈ 0.107 µM)
MIC [5, 18]: 0.2 µg/mL (≈ 0.428 µM)
ED50 [6]: 100 mg/kg
MIC [7, 19]: 0.2 µg/mL (≈ 0.428 µM)
MIC [8, 20]: 0.4 µg/mL (≈ 0.856 µM)
MIC [9, 21]: 0.4 µg/mL (≈ 0.856 µM)
MIC [10, 22]: 0.2 µg/mL (≈ 0.428 µM)
MIC [12, 23]: 0.4 µg/mL (≈ 0.856 µM)
MIC [13, 17]: 0.025 µg/mL (≈ 0.0535 µM)
ED50 [14]: 90 mg/kg

NCC1CN(c2nc3c(cc2F)c(=O)c(C(=O)O)cn3C2CC2)CC1c1ccco1 (trans isomer)
MIC [1, 15]: 0.1 µg/mL (≈ 0.242 µM)
MIC [3, 16]: 0.4 µg/mL (≈ 0.97 µM)
MIC [4, 17]: 0.05 µg/mL (≈ 0.121 µM)
MIC [5, 18]: 0.025 µg/mL (≈ 0.0606 µM)
ED50 [6]: 36 mg/kg
MIC [7, 19]: 0.05 µg/mL (≈ 0.121 µM)
MIC [8, 20]: 0.2 µg/mL (≈ 0.485 µM)
MIC [9, 21]: 0.1 µg/mL (≈ 0.242 µM)
MIC [10, 22]: 0.05 µg/mL (≈ 0.121 µM)
MIC [12, 23]: 0.2 µg/mL (≈ 0.485 µM)
MIC [13, 17]: 0.013 µg/mL (≈ 0.0315 µM)
ED50 [14]: 4.2 mg/kg

COc1ccccc1C1CN(c2nc3c(cc2F)c(=O)c(C(=O)O)cn3C2CC2)CC1N (stereo in doubt)
MIC [1]: 0.4 µg/mL (≈ 0.912 µM)
ED50 [2]: 28 mg/kg
MIC [3]: 3.1 µg/mL (≈ 7.07 µM)
MIC [4]: 0.1 µg/mL (≈ 0.228 µM)
MIC [5]: 0.1 µg/mL (≈ 0.228 µM)
ED50 [6]: 44 mg/kg
MIC [7]: 0.2 µg/mL (≈ 0.456 µM)
MIC [8]: 0.8 µg/mL (≈ 1.82 µM)
MIC [9]: 0.2 µg/mL (≈ 0.456 µM)
MIC [10]: 0.2 µg/mL (≈ 0.456 µM)
ED50 [11]: 37 mg/kg
MIC [12]: 0.2 µg/mL (≈ 0.456 µM)
MIC [13]: 0.05 µg/mL (≈ 0.114 µM)
ED50 [14]: 22 mg/kg

NCC1CN(c2nc3c(cc2F)c(=O)c(C(=O)O)cn3C2CC2)CC1c1ccccc1 (trans isomer)
MIC [1, 15]: 0.05 µg/mL (≈ 0.118 µM)
MIC [3, 16]: 0.8 µg/mL (≈ 1.89 µM)
MIC [4, 17]: 0.025 µg/mL (≈ 0.0592 µM)
MIC [5, 18]: 0.013 µg/mL (≈ 0.0308 µM)
ED50 [6]: 27 mg/kg
MIC [7, 19]: 0.025 µg/mL (≈ 0.0592 µM)
MIC [8, 20]: 0.1 µg/mL (≈ 0.237 µM)
MIC [9, 21]: 0.05 µg/mL (≈ 0.118 µM)
MIC [10, 22]: 0.025 µg/mL (≈ 0.0592 µM)
MIC [12, 23]: 0.05 µg/mL (≈ 0.118 µM)
MIC [13, 17]: 0.006 µg/mL (≈ 0.0142 µM)
ED50 [14]: 4.5 mg/kg

NC1CN(c2c(F)cc3c(=O)c(C(=O)O)cn(C4CC4)c3c2F)CC1c1ccc(F)cc1 (trans isomer)
MIC [1, 15]: 0.1 µg/mL (≈ 0.226 µM)
MIC [3, 16]: 1.6 µg/mL (≈ 3.61 µM)
MIC [4, 17]: 0.025 µg/mL (≈ 0.0564 µM)
MIC [5, 18]: 0.1 µg/mL (≈ 0.226 µM)
ED50 [6]: 44 mg/kg
MIC [7, 19]: 0.1 µg/mL (≈ 0.226 µM)
MIC [8, 20]: 0.2 µg/mL (≈ 0.451 µM)
MIC [9, 21]: 0.1 µg/mL (≈ 0.226 µM)
MIC [10, 22]: 0.1 µg/mL (≈ 0.226 µM)
MIC [12, 23]: 0.1 µg/mL (≈ 0.226 µM)
MIC [13, 17]: 0.013 µg/mL (≈ 0.0293 µM)
ED50 [14]: 40 mg/kg

NC1CN(c2nc3c(cc2F)c(=O)c(C(=O)O)cn3C2CC2)CC1c1ccccc1 (stereo not drawn)
MIC [1, 15]: 0.2 µg/mL (≈ 0.49 µM)
ED50 [2]: 6.5 mg/kg
MIC [3, 16]: 1.6 µg/mL (≈ 3.92 µM)
MIC [4, 17]: 0.1 µg/mL (≈ 0.245 µM)
MIC [5, 18]: 0.1 µg/mL (≈ 0.245 µM)
MIC [7, 19]: 0.2 µg/mL (≈ 0.49 µM)
MIC [8, 20]: 0.4 µg/mL (≈ 0.979 µM)
MIC [9, 21]: 0.1 µg/mL (≈ 0.245 µM)
MIC [10, 22]: 0.2 µg/mL (≈ 0.49 µM)
ED50 [11]: 11 mg/kg
MIC [12, 23]: 0.1 µg/mL (≈ 0.245 µM)
MIC [13, 17]: 0.05 µg/mL (≈ 0.122 µM)

Nc1ccc(C2CN(c3c(F)cc4c(=O)c(C(=O)O)cn(C5CC5)c4c3F)CC2N)cc1 (trans isomer)
MIC [1, 15]: 0.1 µg/mL (≈ 0.227 µM)
ED50 [2]: 1.6 mg/kg
MIC [3, 16]: 0.8 µg/mL (≈ 1.82 µM)
MIC [4, 17]: 0.1 µg/mL (≈ 0.227 µM)
MIC [5, 18]: 0.1 µg/mL (≈ 0.227 µM)
MIC [7, 19]: 0.1 µg/mL (≈ 0.227 µM)
MIC [8, 20]: 0.2 µg/mL (≈ 0.454 µM)
MIC [9, 21]: 0.05 µg/mL (≈ 0.114 µM)
MIC [10, 22]: 0.1 µg/mL (≈ 0.227 µM)
ED50 [11]: 10 mg/kg
MIC [12, 23]: 0.05 µg/mL (≈ 0.114 µM)
MIC [13, 17]: 0.025 µg/mL (≈ 0.0568 µM)

NC1CN(c2c(F)cc3c(=O)c(C(=O)O)cn(C4CC4)c3c2F)CC1c1ccc(O)cc1 (trans isomer)
MIC [1, 15]: 0.1 µg/mL (≈ 0.227 µM)
ED50 [2]: 50 mg/kg
MIC [3, 16]: 1.6 µg/mL (≈ 3.62 µM)
MIC [4, 17]: 0.1 µg/mL (≈ 0.227 µM)
MIC [5, 18]: 0.1 µg/mL (≈ 0.227 µM)
MIC [7, 19]: 0.1 µg/mL (≈ 0.227 µM)
MIC [8, 20]: 0.2 µg/mL (≈ 0.453 µM)
MIC [9, 21]: 0.1 µg/mL (≈ 0.227 µM)
MIC [10, 22]: 0.1 µg/mL (≈ 0.227 µM)
ED50 [11]: 100 mg/kg
MIC [12, 23]: 0.1 µg/mL (≈ 0.227 µM)
MIC [13, 17]: 0.025 µg/mL (≈ 0.0566 µM)

From ChEMBL document CHEMBL1126564, “Synthesis and antimicrobial evaluation of a series of 7-[3-amino (or aminomethyl)-4-aryl (or cyclopropyl)-1-pyrrolidinyl]-4-quinolone- and -1,8-naphthyridone-3-carboxylic acids” (1993)
